For 21 compounds, IC50, Activity and T/C results are on record in ChEMBL document CHEMBL1150195, “The 1990 United States-Japan seminar on bioorganic marine chemistry, meeting report” (J Nat Prod, 1991).

A short description of experiment [1]: Inhibition of protein phosphatase 2A.
Another experiment deals with KB. Description: Cytotoxicity against human KB cells. The format is functional, cell-based.
In the next experiment the test system is Candida albicans. Nature of the experiment: Antifungal activity against Candida albicans in presence of 50 ppm ergosterol. In kind it is functional. Put shortly: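 Candida albicans screened first by conventional agar disk diffusion. Samples active against C. albicans but not Escherichia coli were retested on agar-tryptic broth plates supplemented with ergosterol at 0–100 ppm. The assay picks out antifungal activity that depends on binding to membrane ergosterol.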

The next experiment relates to L1210. Description: Cytotoxicity against mouse L1210 cells at 0.1 ug/ml. In kind it is functional.
A further experiment concerns Leukemia cell. Description: In vivo antitumor activity against human leukemia cells xenografted in mouse at 160 ug/kg/injection relative to control. In kind it is functional. In general terms: In xenograft studies the graft and the host belong to different species.
The subject of the next experiment is Melanoma cell. Description: In vivo antitumor activity against human melanoma cells xenografted in mouse at 160 ug/kg//injection relative to control. The format is functional.
The test system of a further experiment is HCT-116. Description: Cytotoxicity against human HCT116 cells. In kind it is functional, cell-based.
The next experiment relates to B16. Description: Cytotoxicity against mouse B16 cells. The format is functional, cell-based.
Another experiment has as its system P388. Description: In vivo antitumor activity against mouse P388 cells at 0.125 mg/kg relative to control. In kind it is functional.

SMILES strings stand for the structures. In brackets after ≈: the same amount, converted by molar mass.

The IC50 is the concentration at which inhibition is half-maximal. High values mean a need for much substance, low ones inhibition by little substance. In the case of `COC[C@@H]([C@H](O)[C@H](O)C(=O)N[C@H](C)C[C@H](C)c1nc(/C=C/C[C@@H]2O[C@]3(C[C@@H](O)[C@@H]2C)O[C@H]([C@H](C[C@H](O)[C@H](C)[C@H](O)[C@H](C)/C=C(C)/C(C)=C/C=C/C(C)=C/C#N)OC)[C@H](OP(=O)(O)O)C3(C)C)co1)N(C)C` [CALYCULIN D], the IC50 in [1] came to 0.9 nM.
In the experiment on KB, `CO/N=C/CCCCCCC[C@@H](C)CCCCCCCCCCc1cccnc1` [IKIMINE A] yielded an IC50 of 5 µg/mL (≈ 12.4 µM).
`COC[C@@H]([C@H](O)[C@H](O)C(=O)NCC[C@H](C)c1nc(/C=C/C[C@@H]2O[C@]3(C[C@@H](O)[C@@H]2C)O[C@H]([C@H](C[C@H](O)[C@H](C)[C@H](O)[C@H](C)/C=C(C)/C(C)=C\C=C\C(C)=C\C#N)OC)[C@H](OP(=O)(O)O)C3(C)C)co1)N(C)C` [CALYCULIN F] returned a concentration for half-maximal inhibition (IC50) in experiment [1] of 0.9 nM. In other words, the sub-nanomolar range.
For the compound `C[C@@H]1[C@H](O)[C@@H](C)/C=C/C=C/C=C/C=C/C=C/C=C/C=C/[C@H](O[C@@H]2O[C@H](C)[C@@H](O)[C@H](N)[C@@H]2O)C[C@@H]2O[C@](O)(C[C@@H](O)C[C@@H](O)[C@H](O)CC[C@@H](O)C[C@@H](O)CC(=O)O[C@H]1C)C[C@H](O)[C@H]2C(=O)O` [AMPHOTERICIN B], the Activity in the experiment on Candida albicans was 50%.
Turning to `CC[C@@H]1CCCC[C@]2(C[C@H]3CCC4(O)C(C(=O)OCCCCCCCCCCCCCCCCCC(=O)N(CCCN)CC(O)CCN)[C@@]5(CCC[C@H](C)O5)N=C(N2)N34)O1` (stereo partly drawn) [CRAMBESCIDIN 844], the Activity in the experiment with L1210 worked out at 98%.
Compound `CO[C@H]1C[C@H](CC[C@H](C)[C@H](O)[C@H](C)[C@H]2OC(=O)/C=C/C(C)=C/C[C@H](O)C[C@@H]3CCC[C@H](C[C@H](OC)[C@@H](C)[C@@H](O)C[C@@H](O)[C@H](C)[C@@H]([C@@H](C)[C@@H](O)[C@@H](C)CC[C@H]4C[C@H](O)C[C@H](C)O4)OC(=O)/C=C/C(C)=C/C[C@H](O)C[C@@H]4C=CC[C@H](C[C@H](OC)[C@@H](C)[C@@H](O)C[C@@H](O)[C@@H]2C)O4)O3)O[C@@H](C)C1` [swiholide C] showed an IC50 in the experiment on KB of 0.04 µg/mL (≈ 0.029 µM).
For orientation: T/C means the result in the treated group divided by that in the control group, in per cent. Regarding `CC[C@H](C)[C@H]1NC(=O)[C@@H](NC(=O)[C@@H](CC(C)C)N(C)C(=O)[C@@H]2CCCN2C(=O)C(C)=O)[C@@H](C)OC(=O)[C@H](Cc2ccc(OC)cc2)N(C)C(=O)[C@@H]2CCCN2C(=O)[C@H](CC(C)C)NC(=O)[C@@H](C)C(=O)[C@H](C(C)C)OC(=O)C[C@@H]1O` [PLITIDEPSIN], the T/C in the experiment on Leukemia cell worked out at 210%; with Melanoma cell it was 218%.
`CC[C@@H]1CCCC[C@]2(C[C@H]3CCC4(O)C(C(=O)OCCCCCCCCCCCCCCCCC(=O)N(CCCN)CC(O)CCN)[C@@]5(CCC[C@H](C)O5)N=C(N2)N34)O1` (stereo partly drawn) [CRAMBESCIDIN 830]: the Activity in the experiment with L1210 came out at 98%.
In the experiment with L1210, `CC[C@H]1CCCC[C@@]2(C[C@@H]3CC[C@@H]4[C@H](C(=O)OCCCCCCCCCCCCCCCC(=O)N(CCCN)C[C@@H](O)CCN)[C@]5(CCC[C@@H](C)O5)N=C(N2)N34)O1` [CRAMBESCIDIN 800] gave an Activity of 98%.
Take `COC[C@@H]([C@H](O)[C@H](O)C(=O)NCC[C@H](C)c1nc(/C=C/C[C@@H]2O[C@]3(C[C@@H](O)[C@@H]2C)O[C@H]([C@H](C[C@H](O)[C@H](C)[C@H](O)[C@H](C)/C=C(C)/C(C)=C\C=C\C(C)=C/C#N)OC)[C@H](OP(=O)(O)O)C3(C)C)co1)N(C)C` [CALYCULIN E]: in experiment [1], the IC50 came out at 0.9 nM.
For the compound `CO[C@H]1C[C@H](CC[C@H](C)[C@H](O)[C@H](C)[C@H]2OC(=O)/C=C/C(C)=C/C[C@H](O)C[C@@H]3CCC[C@H](C[C@H](OC)[C@@H](C)[C@@H](O)C[C@@H](O)[C@H](C)[C@H](O)[C@@H](C)[C@H]([C@@H](C)CC[C@H]4C[C@H](OC)C[C@H](C)O4)OC(=O)/C=C/C(C)=C/C[C@H](O)C[C@@H]4C=CC[C@H](C[C@H](OC)[C@@H](C)[C@@H](O)C[C@@H](O)[C@@H]2C)O4)O3)O[C@@H](C)C1` [ISOSWINHOLIDE A], the IC50 in the experiment on KB amounted to 1.1 µg/mL (≈ 0.79 µM).
For `[H][C@]12Nc3c4cccc3[C@]13C1=C(N=C(O1)[C@H](C(C)C)NC(=O)[C@@H](NC(=O)[C@@H](O)C(C)C)Cc1ccc(c3c1)O2)c1nc(Cl)c(o1)-c1c(Cl)[nH]c2cccc-4c12` [DIAZONAMIDE A], the IC50 with HCT-116 and in the experiment on B16 was less than 0.015 µg/mL each time.
In [1], `COC[C@@H]([C@H](O)[C@H](O)C(=O)N[C@H](C)C[C@H](C)c1nc(/C=C/C[C@@H]2O[C@]3(C[C@@H](O)[C@@H]2C)O[C@H]([C@H](C[C@H](O)[C@H](C)[C@H](O)[C@H](C)/C=C(C)/C(C)=C/C=C/C(C)=C\C#N)OC)[C@H](OP(=O)(O)O)C3(C)C)co1)N(C)C` [CALYCULIN] displayed an IC50 of 0.9 nM. This counts as sub-nanomolar.
`CO[C@@H]1C[C@@H](O)C[C@@H](O)[C@H](C)[C@@H]([C@@H](C)[C@@H](O)[C@@H](C)CC[C@H]2C[C@H](OC)C[C@H](C)O2)OC(=O)/C=C/C(C)=C/C[C@H](O)C[C@@H]2C=CC[C@H](C[C@H](OC)[C@@H](C)[C@@H](O)C[C@@H](O)[C@H](C)[C@@H]([C@@H](C)[C@@H](O)[C@@H](C)CC[C@H]3C[C@H](OC)C[C@H](C)O3)OC(=O)/C=C/C(C)=C/C[C@H](O)C[C@@H]3CCC[C@H](C1)O3)O2` [SWINHOLIDE B] gave a half-inhibitory concentration (IC50) in the experiment with KB of 0.04 µg/mL (≈ 0.029 µM).
In turn, `C/C=C\[C@H](C)[C@H]1O[C@@]1(C)[C@@H](O)[C@H]1COC(=O)[C@H](O)[C@@H](OC)[C@H](C)C(=O)[C@H](C)[C@@H](O)/C(C)=C/[C@H](C)C(=O)CC[C@@H](C)C1=O` came in with a T/C with P388 of 190%.
With `COC[C@@H]([C@H](O)[C@H](O)C(=O)N[C@H](C)C[C@H](C)c1nc(/C=C/C[C@@H]2O[C@]3(C[C@@H](O)[C@@H]2C)O[C@H]([C@H](C[C@H](O)[C@H](C)[C@H](O)[C@H](C)/C=C(C)/C(C)=C\C=C\C(C)=C\C#N)OC)[C@H](OP(=O)(O)O)C3(C)C)co1)N(C)C` [CALYCULIN H], the IC50 in [1] was determined as 0.9 nM. This lies in the sub-nanomolar range.
For `CC[C@H]1CCCC[C@@]2(C[C@@H]3CC[C@]4(O)[C@H](C(=O)OCCCCCCCCCCCCCCCC(=O)N(CCCN)C[C@@H](O)CCN)[C@]5(CCC[C@@H](C)O5)N=C(N2)N34)O1` [CRAMBESCIDIN 816], the Activity in the experiment on L1210 came out at 98%.
In [1], `COC[C@@H]([C@H](O)[C@H](O)C(=O)NCC[C@H](C)c1nc(/C=C/C[C@@H]2O[C@]3(C[C@@H](O)[C@@H]2C)O[C@H]([C@H](C[C@H](O)[C@H](C)[C@H](O)[C@H](C)/C=C(C)/C(C)=C/C=C/C(C)=C/C#N)OC)[C@H](OP(=O)(O)O)C3(C)C)co1)N(C)C` [CALYCULIN B] gave an IC50 of 0.9 nM.
In the experiment on KB, `CO[C@H]1C[C@H](CC[C@H](C)[C@H](O)[C@H](C)[C@H]2OC(=O)/C=C/C(C)=C/C[C@H](O)C[C@@H]3C=CC[C@@H](C[C@H](OC)[C@@H](C)[C@@H](O)C[C@@H](O)[C@H](C)[C@@H]([C@@H](C)[C@@H](O)[C@@H](C)CC[C@H]4C[C@H](OC)C[C@H](C)O4)OC(=O)/C=C/C(C)=C/C[C@H](O)C[C@@H]4C=CC[C@@H](C[C@H](OC)[C@@H](C)[C@@H](O)C[C@@H](O)[C@@H]2C)O4)O3)O[C@@H](C)C1` [Swinholide A] returned an IC50 of 0.04 µg/mL (≈ 0.0288 µM).
On to `COC[C@@H]([C@H](O)[C@H](O)C(=O)NCC[C@H](C)c1nc(/C=C/C[C@@H]2O[C@]3(C[C@@H](O)[C@@H]2C)O[C@H]([C@H](C[C@H](O)[C@H](C)[C@H](O)[C@H](C)/C=C(C)/C(C)=C/C=C/C(C)=C\C#N)OC)[C@H](OP(=O)(O)O)C3(C)C)co1)N(C)C` [CALYCULIN A], for which the IC50 in [1] worked out at 0.9 nM.
`COC[C@@H]([C@H](O)[C@H](O)C(=O)N[C@H](C)C[C@H](C)c1nc(/C=C/C[C@@H]2O[C@]3(C[C@@H](O)[C@@H]2C)O[C@H]([C@H](C[C@H](O)[C@H](C)[C@H](O)[C@H](C)/C=C(C)/C(C)=C\C=C\C(C)=C/C#N)OC)[C@H](OP(=O)(O)O)C3(C)C)co1)N(C)C` [CALYCULIN G] gave an IC50 in experiment [1] of 0.9 nM. This lies in the sub-nanomolar range.
